# ChEMBL document CHEMBL1938288, “Discovery, synthesis, and pharmacological evaluation of spiropiperidine hydroxamic acid based derivatives as structurally novel histone deacetylase (HDAC) inhibitors” (J Med Chem, 2011)
# pIC50: −log10 of the molar value. Activity calls are given as the source filed them. The rule behind the calls is not given here.
# Columns and labels:
# [1] = test system: A549; test: Antiproliferative activity against human A549 cells after 72 hrs by CellTiter-Glo luminescent cell viability assay; format: functional, cell-based; details: A549, 72 h
# How it was run: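 Cells in exponential growth exposed to a range of inhibitor concentrations for 72 h. CellTiter-Glo reagent added, mixed 2 min to lyse cells, luminescence read 10 min later. IC50 derived from the concentration–response. Replicates n ≥ 2, mean shown.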
# [2] = target: Histone deacetylase; test: Inhibition of human HDAC in HeLa cell nuclear extracts using KI-104 Fluor de Lys as substrate by fluorescence assay; format: protein assay
# How it was run: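 HDAC activity from partially purified HeLa nuclear extracts, using a fluorogenic acetylated histone peptide (Fluor de Lys) as substrate. Replicates n ≥ 2, mean values reported.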
# [3] = test system: HCT-116; test: Cell cycle arrest in human HCT116 cells assessed as accumulation at G0/G1 phase at 1 to 3 uM after 24 hrs by flow cytometry; format: functional, cell-based; details: in the assay text read “G2/M phase” for “G0/G1 phase”
# How it was run: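 HCT-116 cells treated for 24 h at several concentrations. Harvested, fixed in 70% ethanol at -20 °C, RNase treated (1 mg/mL), stained with propidium iodide. DNA content measured by flow cytometry to give phase distribution, including the subG1 population.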
# [4] = Plasma clearance in CD1 mouse at 5 mg/kg, iv and 15 mg/kg, po; format: ADME, organism-based
# How it was run: (§1)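 Single dose to male CD-1 mice, either iv at 5 mg/kg or oral at 15 mg/kg. Plasma pharmacokinetic parameters were calculated from these dosings.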
# [5] = AUC (0 to infinity) in CD1 mouse at 15 mg/kg, po; format: ADME, organism-based; parameters: time infinity, dose 15 mg/kg, route oral; details: plasma; how it was run: as §1
# [6] = organism: Mus musculus; test: Hepatic blood flow in mouse; format: ADME, organism-based, Liver
# [7] = test system: Mus musculus; test: Toxicity in human HCT116 cells xenografted CD1 nude mouse assessed as signs of toxicity at 35 to 150 mg/kg, po administered for 5 days/week for 17 days; format: organism-based, HCT-116; parameters: dose 35-150 mg/kg, route oral; details: in vivo
# [8] = test system: Mus musculus; test: Toxicity in human HCT116 cells xenografted CD1 nude mouse assessed as change in body weight at 35 to 150 mg/kg, po administered for 5 days/week for 17 days; format: organism-based, HCT-116; parameters: dose 35-150 mg/kg, route oral; details: in vivo
# [9] = test system: Mus musculus; test: Increase of histone H4 cetylation in human HCT116 cells xenografted in CD1 mouse at 35 to 150 mg/kg, po administered for 5 days/week for 17 days by immunohistochemistry; format: functional, organism-based; details: HCT-116
# How it was run: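 Xenograft tumours from the oral efficacy study were collected 2 h after the last dose. They were formalin-fixed, paraffin-embedded, unmasked in TEG buffer pH 9, treated 5 min with 3% H2O2, and incubated overnight at 4 °C with anti-acetyl-histone H4. Staining was developed by HRP detection with hematoxylin counterstain. Positive cells and signal intensity were compared with vehicle.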
# [10] = target: Histone deacetylase 1 (Homo sapiens, UniProt Q13547); test: Inhibition of HDAC1 using carboxyfluorescein-labeled peptide as substrate after 17 hrs by fluorescence assay
# Chain of Histone deacetylase 1 (Q13547 whole entry, canonical isoform): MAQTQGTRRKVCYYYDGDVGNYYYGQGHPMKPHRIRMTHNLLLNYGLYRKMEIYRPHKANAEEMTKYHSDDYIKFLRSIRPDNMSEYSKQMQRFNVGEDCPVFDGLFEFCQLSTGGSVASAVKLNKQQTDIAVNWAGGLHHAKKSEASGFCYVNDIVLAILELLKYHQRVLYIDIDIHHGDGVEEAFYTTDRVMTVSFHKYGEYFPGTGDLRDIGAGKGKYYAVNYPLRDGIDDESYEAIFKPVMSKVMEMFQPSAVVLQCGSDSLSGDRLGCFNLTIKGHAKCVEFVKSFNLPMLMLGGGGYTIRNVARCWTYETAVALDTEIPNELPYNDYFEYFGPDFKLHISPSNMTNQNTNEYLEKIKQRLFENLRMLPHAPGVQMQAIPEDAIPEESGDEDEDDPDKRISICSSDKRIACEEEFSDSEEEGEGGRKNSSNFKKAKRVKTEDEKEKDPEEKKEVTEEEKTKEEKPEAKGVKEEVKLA
# How it was run: (§2)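 Purified HDAC isoforms incubated with compound and 1 μM carboxyfluorescein-labelled peptide for 17 h at 25 °C. Reaction stopped with HEPES/0.08% SDS. Substrate and product separated electrophoretically and read by fluorescence. Run in duplicate. IC50 from 12-point curves by nonlinear regression.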
# [11] = target: T1, Protein deacetylase HDAC6 (Homo sapiens, UniProt Q9UBN7); test: Inhibition of HDAC6 using carboxyfluorescein-labeled peptide as substrate after 17 hrs by fluorescence assay; how it was run: as §2
# T1 sequence (Q9UBN7 whole entry): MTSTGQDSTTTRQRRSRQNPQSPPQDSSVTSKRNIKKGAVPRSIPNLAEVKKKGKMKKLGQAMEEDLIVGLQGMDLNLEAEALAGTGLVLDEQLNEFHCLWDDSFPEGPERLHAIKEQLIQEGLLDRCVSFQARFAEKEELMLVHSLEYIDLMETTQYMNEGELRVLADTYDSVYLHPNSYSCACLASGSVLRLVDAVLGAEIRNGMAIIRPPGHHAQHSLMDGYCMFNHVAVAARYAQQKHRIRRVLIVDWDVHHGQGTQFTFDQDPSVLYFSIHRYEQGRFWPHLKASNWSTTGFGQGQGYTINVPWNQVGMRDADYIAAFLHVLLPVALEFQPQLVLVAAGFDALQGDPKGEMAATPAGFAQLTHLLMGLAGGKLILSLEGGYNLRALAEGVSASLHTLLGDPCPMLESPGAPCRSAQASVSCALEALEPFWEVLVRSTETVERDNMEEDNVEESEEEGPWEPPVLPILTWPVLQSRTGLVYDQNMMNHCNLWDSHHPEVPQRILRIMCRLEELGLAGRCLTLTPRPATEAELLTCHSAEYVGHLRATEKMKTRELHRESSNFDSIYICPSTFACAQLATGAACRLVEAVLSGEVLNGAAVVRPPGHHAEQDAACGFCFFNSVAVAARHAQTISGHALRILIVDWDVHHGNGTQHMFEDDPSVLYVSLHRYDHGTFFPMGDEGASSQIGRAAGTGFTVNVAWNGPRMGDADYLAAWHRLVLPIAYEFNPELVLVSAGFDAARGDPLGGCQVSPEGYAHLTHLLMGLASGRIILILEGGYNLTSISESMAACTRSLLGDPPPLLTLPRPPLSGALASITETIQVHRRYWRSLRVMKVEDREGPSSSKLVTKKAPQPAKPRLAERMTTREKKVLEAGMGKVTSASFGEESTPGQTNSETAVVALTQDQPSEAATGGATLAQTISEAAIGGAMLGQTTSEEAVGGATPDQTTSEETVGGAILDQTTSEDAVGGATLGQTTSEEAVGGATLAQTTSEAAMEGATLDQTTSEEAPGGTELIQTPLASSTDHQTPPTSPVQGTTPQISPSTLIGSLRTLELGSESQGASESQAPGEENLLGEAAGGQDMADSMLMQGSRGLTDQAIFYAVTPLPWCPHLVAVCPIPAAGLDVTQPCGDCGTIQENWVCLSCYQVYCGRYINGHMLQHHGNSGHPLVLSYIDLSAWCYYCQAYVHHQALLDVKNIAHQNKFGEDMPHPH
# [12] = Tmax in mouse; format: ADME, organism-based; details: in vivo
# [13] = target: Histone deacetylase (Homo sapiens) (UniProt Q13547+O15379+Q9UBN7+Q92769+Q9UQL6+Q8WUI4+Q9BY41+Q96DB2+P56524+Q9UKV0+Q969S8); details: HCT-116, 0.001 to 10 uM
compound,measurement,setting,value
O=C(/C=C/c1ccc2c(c1)C(=O)CC1(CCN(Cc3ccccc3)CC1)O2)NO,pIC50,[1],6.11
same,IC50,[2],0.121 µM
same,Activity,[3],Active
same,clearance,[4],98 mL/min/kg
same,AUC(0-inf),[5],800 ng·h/mL
same,QH,[6],5.4 L/h/kg
same,Activity,[7],Non-toxic
same,Activity,[8],Non-toxic
same,Activity,[9],Active
same,pIC50,[10],7.03
same,pIC50,[11],7.59
same,Tmax,[12],15 min
same,inhibition,[13],tde
